From ChEMBL document CHEMBL1137821, “Design of non-nucleoside inhibitors of HIV-1 reverse transcriptase with improved drug resistance properties. 1” (J Med Chem, 2004)
pIC50: −log10 of the molar value.

How the values were obtained:
[1] = test system: MT4; assay: Inhibitory concentration against nevirapine resistant human immunodeficiency virus type 1 mutant type Tyr181Cys was determined in MT-4 cells; format: functional, cell-based
Outline: (§1)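 Whole-cell antiviral assay in MT4 cells, a human T-cell lymphotropic virus-transformed line. Cells were infected with wild-type HIV-1 strain IIIB or with nevirapine-resistant HIV-1 carrying the Tyr181Cys RT mutation. Inhibition was read by a propidium iodide-based colorimetric assay that estimates DNA content.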

[2] = molecular target: T1, Human immunodeficiency virus type 1 reverse transcriptase (Human immunodeficiency virus 1, UniProt Q72547); assay: Concentration required for 50% inhibition of human immunodeficiency virus type 1 reverse transcriptase Ile100
[3] = molecular target: T1, Human immunodeficiency virus type 1 reverse transcriptase; assay: Concentration required for 50% inhibition of human immunodeficiency virus type 1 reverse transcriptase mutant type Cys181
[4] = test system: MT4; assay: Inhibitory concentration against human immunodeficiency virus type 1 was determined in MT-4 cells; format: functional, cell-based; outline: as §1
[5] = molecular target: T1, Human immunodeficiency virus type 1 reverse transcriptase; assay: Concentration required for 50% inhibition of human immunodeficiency virus type 1 reverse transcriptase mutant type Ile100
Outline: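 Inhibition of mutant HIV-1 RT enzyme, tested alongside wild-type RT; IC50 values are the mean of two independent experiments.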

Structure (SMILES)	pIC50 [1]	pIC50 [2]	pIC50 [3]	pIC50 [4]	pIC50 [5]
CCCc1c([S+]([O-])C2CCCCC2)c2cc(Cl)ccc2[nH]c1=O (stereo unspecified)	5.66	5.62	5.90	6.62	–
CCCc1c(OC2CCCCC2)c2cc(Cl)ccc2[nH]c1=O	6.22	–	5.95	7.52	5.87
CC(C)c1c(OC2CCCCC2)c2cc(Cl)ccc2[nH]c1=O	6.15	–	5.60	7.30	5.71
CCCc1c(SC2CCCCC2)c2cc(Cl)ccc2[nH]c1=O	6.44	5.79	6.07	7.00	–
